# Experimental data as given in ChEMBL document CHEMBL1629441, “Synthesis, in vitro and in vivo biological evaluation, and comprehensive understanding of structure-activity relationships of dipeptidyl boronic acid proteasome inhibitors constructed from β-amino acids” (J Med Chem, 2010).
# pIC50: −log10 of the molar value.
# Assay: Inhibition of human 20S proteasome chymotrypsin-like activity by fluorimetric assay
# Conditions: for pIC50: read-out: IC50; call rule not given here
# In short: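 Human 20S proteasome preincubated with test compound, then Suc-Leu-Leu-Val-Tyr-AMC hydrolysis monitored 1 h at 37 °C by fluorescence (excitation 360 nm, 465 nm). Buffer pH 7.5: 20 mM Tris, 1 mM DTT, 10% glycerol, 0.02% (w/v) SDS; DMSO 3% (v/v) final. IC50 from five concentrations, each in duplicate; bortezomib standard.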
Compound,pIC50,IC50
CC(C)C[C@H](NC(=O)CC(NC(=O)c1cccnc1)c1cccc([N+](=O)[O-])c1)B(O)O (stereo not given in full),7.57,–
CC(C)C[C@H](NC(=O)CC(NC(=O)c1cccnc1)c1cccc(F)c1)B(O)O (stereo not given in full),–,Not Active
CC(C)C[C@H](NC(=O)CC(NC(=O)c1cccnc1)c1ccc(F)cc1)B(O)O (stereo not given in full),6.23,–
CC(C)C[C@H](NC(=O)CC(NC(=O)c1ccccc1)c1ccc(Cl)cc1)B(O)O (stereo not given in full),7.68,–
CC(C)C[C@H](NC(=O)CC(NC(=O)c1cccnc1)c1ccccc1Cl)B(O)O (stereo not given in full),–,Not Active
COc1cccc(C(CC(=O)N[C@@H](CC(C)C)B(O)O)NC(=O)C(=O)OC(C)(C)C)c1 (stereo not given in full),–,Not Active
Cc1cccc(C(CC(=O)N[C@@H](CC(C)C)B(O)O)NC(=O)c2ccccc2)c1 (stereo not given in full),7.30,–
CC(C)C[C@H](NC(=O)CC(NC(=O)c1ccccc1)c1ccc([N+](=O)[O-])cc1)B(O)O (stereo not given in full),7.45,–
CC(C)C[C@H](NC(=O)CC(NC(=O)C(=O)OC(C)(C)C)c1cccc(Cl)c1)B(O)O (stereo not given in full),–,Not Active
CC(C)C[C@H](NC(=O)CC(NC(=O)C(=O)OC(C)(C)C)c1cccc(F)c1)B(O)O (stereo not given in full),–,Not Active
Cc1ccccc1C(CC(=O)N[C@@H](CC(C)C)B(O)O)NC(=O)c1ccccc1 (stereo not given in full),5.90,–
Cc1cccc(C[C@H](NC(=O)CC(NC(=O)c2ccccc2)c2cccc(F)c2)B(O)O)c1 (stereo not given in full),6.92,–
CC(=O)NC(CC(=O)N[C@@H](CC(C)C)B(O)O)c1cccc(F)c1 (stereo not given in full),–,Not Active
CC(=O)NC(CC(=O)N[C@@H](CC(C)C)B(O)O)c1cccc(Cl)c1 (stereo not given in full),–,Not Active
COc1cccc(C(CC(=O)N[C@@H](Cc2ccccc2F)B(O)O)NC(=O)c2cccnc2)c1 (stereo not given in full),6.22,–
Cc1ccccc1C(CC(=O)N[C@@H](CC(C)C)B(O)O)NC(=O)c1cccnc1 (stereo not given in full),5.90,–
COc1cccc(C(CC(=O)N[C@@H](CC(C)C)B(O)O)NC(=O)c2cccnc2)c1 (stereo not given in full),7.72,–
CC(C)C[C@H](NC(=O)CC(NC(=O)c1cnccn1)c1cccc(Cl)c1)B(O)O (stereo not given in full),7.01,–

Compound,pIC50,IC50
O=C(CC(NC(=O)c1cccnc1)c1cccc(Cl)c1)N[C@@H](CC1CCCCC1)B(O)O (stereo not given in full),–,Not Active
CC(C)C[C@H](NC(=O)CC(NC(=O)c1cccnc1)c1cccc(Cl)c1)B(O)O (stereo not given in full),7.64,–
Cc1cccc(C(CC(=O)N[C@@H](CC(C)C)B(O)O)NC(=O)c2cccnc2)c1 (stereo not given in full),7.30,–
CC(C)C[C@H](NC(=O)CC(NC(=O)c1ccccc1)c1cccc(Cl)c1)B(O)O (stereo not given in full),7.78,–
Cc1cccc(C[C@H](NC(=O)CC(NC(=O)c2ccccc2)c2cccc(Cl)c2)B(O)O)c1 (stereo not given in full),–,Not Active
O=C(CC(NC(=O)c1ccccc1)c1cccc(Cl)c1)N[C@@H](Cc1ccc(F)cc1)B(O)O (stereo not given in full),6.71,–
COc1cccc(C(CC(=O)N[C@@H](Cc2ccccc2)B(O)O)NC(=O)c2cccnc2)c1 (stereo not given in full),5.96,–
COc1ccccc1C(CC(=O)N[C@@H](CC(C)C)B(O)O)NC(=O)c1cccnc1 (stereo not given in full),7.06,–
Cc1ccc(C[C@H](NC(=O)CC(NC(=O)c2ccccc2)c2cccc(F)c2)B(O)O)cc1 (stereo not given in full),6.30,–
COc1cccc(C(CC(=O)N[C@@H](Cc2cccc(C)c2)B(O)O)NC(=O)c2cccnc2)c1 (stereo not given in full),5.75,–
O=C(CC(NC(=O)c1ccccc1)c1cccc(F)c1)N[C@@H](CC1CCCCC1)B(O)O (stereo not given in full),–,Not Active
COc1cccc(C(CC(=O)N[C@@H](Cc2ccccc2C)B(O)O)NC(=O)c2cccnc2)c1 (stereo not given in full),–,Not Active
CC(C)C[C@H](NC(=O)CC(NC(=O)c1ccccc1)c1ccccc1)B(O)O (stereo not given in full),7.40,–
O=C(CC(NC(=O)c1ccccc1)c1cccc(Cl)c1)N[C@@H](Cc1ccccc1F)B(O)O (stereo not given in full),6.43,–
CCCC[C@H](NC(=O)CC(NC(=O)c1cccnc1)c1cccc(OC)c1)B(O)O (stereo not given in full),5.83,–
CC(C)C[C@H](NC(=O)CC(NC(=O)C1CCCCC1)c1cccc(F)c1)B(O)O (stereo not given in full),7.48,–
Cc1ccc(C(CC(=O)N[C@@H](CC(C)C)B(O)O)NC(=O)c2ccccc2)cc1 (stereo not given in full),7.58,–
